The nature of data set [1]: Half life in human liver microsomes at 1 uM by LC/MS/MS analysis. It is filed as ADME, Microsome. The gist of the method: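 Test compound incubated with human liver microsomes to measure Phase I metabolic stability. Remaining compound quantified by LC/MS/MS, and stability reported as half-life (T1/2) in minutes.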
(Microsomes from liver hold many membrane-bound enzymes, among them those of drug oxidation.)

The target of data set [2] is CYP2D6 (Homo sapiens, UniProt P10635). The data set is described as follows: Inhibition of CYP2D6 at 3 uM by LC/MS/MS analysis. It is filed as ADME.
Data set [3] has as its target CYP3A4 (Homo sapiens, UniProt P08684). Nature of the data set: Inhibition of CYP3A4 at 3 uM by LC/MS/MS analysis. It is filed as ADME.
Data set [4] concerns the target T1, Ribosomal protein S6 kinase beta-1 (Homo sapiens, UniProt P23443). The data set is described as follows: Inhibition of S6K1.
Data set [5] is described as follows: Kinetic solubility of the compound in 50 mM phosphate buffer at pH 6.5. Type of data set: physicochemical.
Data set [6] is described as follows: Half life in human hepatocytes at 1 uM by LC/MS/MS analysis. Type of data set: ADME, cell-based, Liver, Hepatocyte. In outline: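 Stability measured in intact human hepatocytes, with remaining parent compound quantified by LC/MS/MS. Result expressed as half-life (T1/2) in minutes.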
For data set [7], the target named is CYP2C9 (Homo sapiens, UniProt P11712). Nature of the data set: Inhibition of CYP2C9 at 3 uM by LC/MS/MS analysis. It is filed as ADME.
Data set [8] concerns the target T2, CYP1A2 (Homo sapiens, UniProt P05177).
T2 sequence (P05177 whole entry): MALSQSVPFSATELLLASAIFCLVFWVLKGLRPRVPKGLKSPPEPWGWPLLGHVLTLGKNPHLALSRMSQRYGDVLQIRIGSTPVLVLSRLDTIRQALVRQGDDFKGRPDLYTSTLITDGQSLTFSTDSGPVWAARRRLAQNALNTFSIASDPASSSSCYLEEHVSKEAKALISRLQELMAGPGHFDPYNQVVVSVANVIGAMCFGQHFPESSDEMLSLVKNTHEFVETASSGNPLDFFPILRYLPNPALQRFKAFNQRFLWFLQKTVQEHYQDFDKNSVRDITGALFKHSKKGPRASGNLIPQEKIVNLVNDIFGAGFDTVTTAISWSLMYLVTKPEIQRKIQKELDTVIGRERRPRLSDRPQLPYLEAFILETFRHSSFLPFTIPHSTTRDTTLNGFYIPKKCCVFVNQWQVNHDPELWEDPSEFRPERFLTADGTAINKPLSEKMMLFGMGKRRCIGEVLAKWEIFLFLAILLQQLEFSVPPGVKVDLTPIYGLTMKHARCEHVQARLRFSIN
Nature of the data set: Inhibition of CYP1A2 at 3 uM by LC/MS/MS analysis. Type of data set: ADME.

In data set [9] the target is Voltage-gated inwardly rectifying potassium channel KCNH2 (Homo sapiens, UniProt Q12809). The data set is described as follows: Displacement of labeled dofetilide from human ERG.
For data set [10], the target named is T1, Ribosomal protein S6 kinase beta-1. The data set is described as follows: Inhibition of S6K1 in ribosomal protein S6 by whole cell assay.

Values after ≈ are worked out from the molar mass of the structure shown.

CYP3A4, sequence (P08684 whole entry): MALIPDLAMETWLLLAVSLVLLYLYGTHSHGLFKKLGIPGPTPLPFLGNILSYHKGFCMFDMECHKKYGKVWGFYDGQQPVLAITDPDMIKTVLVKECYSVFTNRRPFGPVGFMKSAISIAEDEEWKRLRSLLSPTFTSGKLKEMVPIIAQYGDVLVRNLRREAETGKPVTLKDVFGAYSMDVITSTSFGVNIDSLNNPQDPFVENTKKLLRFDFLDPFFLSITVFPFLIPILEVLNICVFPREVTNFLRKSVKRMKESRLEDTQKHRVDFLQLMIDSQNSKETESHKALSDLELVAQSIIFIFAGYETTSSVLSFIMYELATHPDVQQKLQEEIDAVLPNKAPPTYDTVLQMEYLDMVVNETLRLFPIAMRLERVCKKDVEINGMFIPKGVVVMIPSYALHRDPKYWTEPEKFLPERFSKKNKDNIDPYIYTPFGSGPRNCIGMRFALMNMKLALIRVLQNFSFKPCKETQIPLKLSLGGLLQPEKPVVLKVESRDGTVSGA
CYP2C9, sequence (P11712 whole entry): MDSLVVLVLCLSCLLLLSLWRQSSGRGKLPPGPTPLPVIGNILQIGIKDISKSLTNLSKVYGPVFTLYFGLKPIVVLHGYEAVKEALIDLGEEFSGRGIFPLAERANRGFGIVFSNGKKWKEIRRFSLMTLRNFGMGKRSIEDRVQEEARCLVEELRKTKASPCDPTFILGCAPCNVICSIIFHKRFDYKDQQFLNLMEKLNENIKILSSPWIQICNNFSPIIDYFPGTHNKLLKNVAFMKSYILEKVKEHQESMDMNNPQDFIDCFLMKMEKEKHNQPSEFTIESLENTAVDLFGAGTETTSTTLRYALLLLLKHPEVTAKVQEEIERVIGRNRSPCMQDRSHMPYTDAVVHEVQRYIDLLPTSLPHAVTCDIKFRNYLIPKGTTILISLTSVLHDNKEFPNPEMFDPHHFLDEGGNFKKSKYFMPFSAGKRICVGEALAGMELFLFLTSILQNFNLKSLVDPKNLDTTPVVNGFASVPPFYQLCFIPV
T1 sequence (P23443 whole entry): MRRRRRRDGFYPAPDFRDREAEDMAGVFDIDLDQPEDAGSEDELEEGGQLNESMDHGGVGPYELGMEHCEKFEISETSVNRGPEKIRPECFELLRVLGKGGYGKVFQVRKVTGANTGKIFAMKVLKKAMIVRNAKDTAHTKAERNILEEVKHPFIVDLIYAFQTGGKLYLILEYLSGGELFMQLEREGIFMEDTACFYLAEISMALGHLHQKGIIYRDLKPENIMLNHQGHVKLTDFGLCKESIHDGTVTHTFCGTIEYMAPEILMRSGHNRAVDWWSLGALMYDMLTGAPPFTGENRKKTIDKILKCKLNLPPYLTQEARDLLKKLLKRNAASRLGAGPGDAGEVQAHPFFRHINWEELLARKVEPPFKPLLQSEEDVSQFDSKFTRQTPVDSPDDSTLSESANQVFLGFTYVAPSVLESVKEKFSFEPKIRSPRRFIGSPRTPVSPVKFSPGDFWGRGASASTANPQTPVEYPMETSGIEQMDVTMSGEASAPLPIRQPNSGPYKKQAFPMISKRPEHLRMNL
Voltage-gated inwardly rectifying potassium channel KCNH2, sequence (Q12809 whole entry): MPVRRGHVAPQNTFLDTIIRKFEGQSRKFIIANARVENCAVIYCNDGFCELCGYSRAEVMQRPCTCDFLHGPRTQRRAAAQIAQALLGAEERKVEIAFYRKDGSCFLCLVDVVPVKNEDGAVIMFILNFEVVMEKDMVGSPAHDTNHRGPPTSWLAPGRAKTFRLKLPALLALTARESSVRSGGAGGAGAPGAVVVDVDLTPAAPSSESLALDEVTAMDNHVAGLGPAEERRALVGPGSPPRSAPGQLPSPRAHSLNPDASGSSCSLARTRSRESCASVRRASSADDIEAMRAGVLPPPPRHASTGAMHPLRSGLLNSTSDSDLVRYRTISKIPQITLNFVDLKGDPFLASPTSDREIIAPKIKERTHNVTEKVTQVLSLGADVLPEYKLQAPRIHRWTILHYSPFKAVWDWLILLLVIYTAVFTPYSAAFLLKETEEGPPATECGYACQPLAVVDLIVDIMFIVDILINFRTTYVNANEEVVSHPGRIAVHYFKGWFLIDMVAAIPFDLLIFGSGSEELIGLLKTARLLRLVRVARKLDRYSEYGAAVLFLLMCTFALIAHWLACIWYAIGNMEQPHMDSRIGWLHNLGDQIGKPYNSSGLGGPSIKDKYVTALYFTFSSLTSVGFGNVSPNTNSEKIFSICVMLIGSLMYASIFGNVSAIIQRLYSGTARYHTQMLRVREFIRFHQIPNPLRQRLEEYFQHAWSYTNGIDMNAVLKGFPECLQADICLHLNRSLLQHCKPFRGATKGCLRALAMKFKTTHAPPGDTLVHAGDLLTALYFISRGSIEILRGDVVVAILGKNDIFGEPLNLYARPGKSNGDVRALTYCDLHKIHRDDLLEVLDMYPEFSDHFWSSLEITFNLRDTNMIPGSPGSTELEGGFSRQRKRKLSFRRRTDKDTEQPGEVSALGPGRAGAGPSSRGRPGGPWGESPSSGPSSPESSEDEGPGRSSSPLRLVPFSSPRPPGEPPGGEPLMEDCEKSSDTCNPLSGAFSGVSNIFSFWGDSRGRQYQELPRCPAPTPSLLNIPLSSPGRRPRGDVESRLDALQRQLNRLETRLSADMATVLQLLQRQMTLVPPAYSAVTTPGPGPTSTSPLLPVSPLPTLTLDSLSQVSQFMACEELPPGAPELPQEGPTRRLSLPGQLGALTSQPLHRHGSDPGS
CYP2D6, sequence (P10635 whole entry): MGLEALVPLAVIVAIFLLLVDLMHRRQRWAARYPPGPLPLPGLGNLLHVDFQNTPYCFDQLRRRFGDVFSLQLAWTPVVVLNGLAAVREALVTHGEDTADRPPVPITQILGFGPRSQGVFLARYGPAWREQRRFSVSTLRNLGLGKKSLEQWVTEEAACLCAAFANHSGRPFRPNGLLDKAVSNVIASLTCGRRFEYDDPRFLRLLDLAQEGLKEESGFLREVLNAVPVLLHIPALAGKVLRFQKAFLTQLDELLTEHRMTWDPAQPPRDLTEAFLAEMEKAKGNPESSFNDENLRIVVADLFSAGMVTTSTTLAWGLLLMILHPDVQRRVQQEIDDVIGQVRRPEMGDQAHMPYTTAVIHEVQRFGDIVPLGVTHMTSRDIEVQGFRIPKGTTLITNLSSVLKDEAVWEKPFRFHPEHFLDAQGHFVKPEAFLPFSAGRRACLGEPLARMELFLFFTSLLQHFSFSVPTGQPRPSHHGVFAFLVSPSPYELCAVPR

On to `COCCNC(=O)c1cc(C(C)(C)C)sc1NC(=O)Nc1ccc2[nH]ncc2c1`, for which the half-life at 1 µM is > 2 h in data set [1] and 6.12 h in data set [6]. In addition, the inhibition at 3 µM in data set [2] worked out at 0%; in [3] it was 2%; in data set [7], 14%; in data set [8], 45%. Half-maximal inhibition in data set [4] (IC50) required 7 nM. The kinetic solubility in [5] amounted to 10 µg/mL (≈ 24.1 µM). In data set [9], the “inhibition (INH)” value is reported as 0%.
As to `CC(C)(C)c1cc(C(=O)N2CCS(=O)(=O)CC2)c(NC(=O)Nc2ccc(Oc3ccncc3)cc2)s1`, the IC50 in data set [4] is > 20000 nM.
Same read-out and setting: as for `CN(C)CCNC(=O)c1cc(C2CC2)sc1NC(=O)Nc1ccc2[nH]ncc2c1`, the figure is 70 nM; as for `CC(C)(C)c1cc(C(=O)NCc2ccccc2)c(NC(=O)Nc2ccc3[nH]ncc3c2)s1`, 201 nM.
With `CN(C)CCNC(=O)c1cc(C(C)(C)C)sc1NC(=O)Nc1ccc2[nH]ncc2c1`, the figures for the half-life at 1 µM in data set [1] and in data set [6] were 0.633 h and 2.08 h, respectively. Moreover, the inhibition at 3 µM in [2] was found to be 7%; in data set [3] it was 0%; in data set [7], 0%; in [8], 18%. Further, the values for the 50% inhibitory concentration (IC50) in data set [10] and in [4] were 521 nM and 15 nM, respectively. In [5], this compound had a solubility (kinetic) of 171 µg/mL (≈ 399 µM). Also, in data set [9], the “inhibition (INH)” value turned out to be 28%.
As for `CC(C)(C)c1cc(C(=O)NCCO)c(NC(=O)Nc2ccc3[nH]ncc3c2)s1`, the values for the half-life at 1 µM in [1] and in data set [6] were > 2 h and 4.38 h, respectively. Also, the inhibition at 3 µM in [2] is 9%; in data set [3] it was 0%; in [7], 30%; in [8], 52%. Also, the IC50 in data set [4] is 19 nM. The compound further had a kinetic solubility in data set [5] of 41 µg/mL (≈ 102 µM). Also, in data set [9], the “inhibition (INH)” value is given as 0%.
Turning to `CC(C)(C)c1cc(C(=O)N2CCS(=O)(=O)CC2)c(NC(=O)Nc2ccc(Oc3ccccc3F)cc2)s1`, the IC50 in [4] is > 20000 nM.
Consider `CC(C)(C)c1cc(C(=O)NC2CC2)c(NC(=O)Nc2ccc3[nH]ncc3c2)s1`, for which the half-life at 1 µM in [1] is > 2 h; in data set [6], 2.3 h. The inhibition at 3 µM amounted to 12% in data set [2], 11% in data set [3], 11% in data set [7] and 40% in [8]. The IC50 in [10] is 685 nM; in [4], 10 nM. The compound further yielded a kinetic solubility in data set [5] of 10 µg/mL (≈ 25.2 µM). The “inhibition (INH)” value in [9] worked out at 0%.
In data set [4], `Cc1c(O)cccc1NC(=O)Nc1sc(C(C)(C)C)cc1C(=O)N1CCS(=O)(=O)CC1` registered a half-maximal inhibitory concentration (IC50) of 4000 nM.
On to `CC(C)(C)c1cc(C(=O)N2CCS(=O)(=O)CC2)c(NC(=O)Nc2ccc3oc4cccnc4c3c2)s1`, for which the IC50 in data set [4] is > 20000 nM.
Same read-out and setting: as for `COc1ccccc1Oc1ccc(NC(=O)Nc2sc(C(C)(C)C)cc2C(=O)N2CCS(=O)(=O)CC2)cc1`, the figure is > 20000 nM.
Same read-out and setting: as for `Cc1cc(C(=O)NCCN(C)C)c(NC(=O)Nc2ccc3[nH]ncc3c2)s1`, the figure is 223 nM; as for `CC(C)c1cc(C(=O)NCCN(C)C)c(NC(=O)Nc2ccc3[nH]ncc3c2)s1`, 29 nM.
The same measure, in the same setting: for `C[C@H](O)c1cc(C(=O)NCCN(C)C)c(NC(=O)Nc2ccc3[nH]ncc3c2)s1` the value was 379 nM; for `CC(C)(C)c1cc(C(=O)NCc2ccccc2F)c(NC(=O)Nc2ccc3[nH]ncc3c2)s1`, 191 nM; for `CN(C)CCNC(=O)c1cc(-c2ccccc2)sc1NC(=O)Nc1ccc2[nH]ncc2c1`, 1900 nM.
The compound `CC(C)(C)c1cc(C(=O)N2CCS(=O)(=O)CC2)c(NC(=O)Nc2ccc(Oc3cccnc3)cc2)s1` yielded a concentration for half-maximal inhibition (IC50) in [4] of 9000 nM.
With `CC(C)(C)c1ccc(NC(=O)Nc2ccc3[nH]ncc3c2)s1`, the half-life at 1 µM in data set [1] came out at 0.917 h. Moreover, the inhibition at 3 µM in [2] amounted to 20%; in data set [3] it was 4%; in [7], 52%; in data set [8] it was 36%. This compound also had an IC50 in [4] of 19 nM. In [5], this compound showed a kinetic solubility of 7 µg/mL (≈ 22.3 µM). For the same compound, the “inhibition (INH)” value in [9] is reported as 0%.
Turning to `CC(C)(C)c1cc(C(=O)N2CCS(=O)(=O)CC2)c(NC(=O)Nc2ccc(Oc3ccccc3)cc2)s1`, the half-inhibitory concentration (IC50) in data set [4] is > 20000 nM.
Take `CC(C)(C)c1cc(C(=O)N2CCOCC2)c(NC(=O)Nc2ccc3[nH]ncc3c2)s1`: half-maximal inhibition in data set [4] (IC50) required 207 nM.
The same measure, in the same setting: as for `C[C@@H](O)c1cc(C(=O)NCCN(C)C)c(NC(=O)Nc2ccc3[nH]ncc3c2)s1`, the figure is 196 nM; as for `CC(C)(C)c1cc(C(=O)N2CCS(=O)(=O)CC2)c(NC(=O)Nc2ccc3[nH]ncc3c2)s1`, 34 nM; as for `CCc1cc(C(=O)NCCN(C)C)c(NC(=O)Nc2ccc3[nH]ncc3c2)s1`, 62 nM.

For orientation: half-life means the time needed for the level to fall by half in the phase considered. As a reminder, the inhibition is the change of the read-out against control, counted positive when it falls. A word on the IC50: it is the concentration needed to halve the response being measured. In general, kinetic solubility refers to the concentration staying in solution when a stock, usually in DMSO, is diluted into the medium.

The record behind these values is ChEMBL document CHEMBL1641460, “Potent and selective thiophene urea-templated inhibitors of S6K” (Bioorg Med Chem Lett, 2011).
